According to ChEMBL document CHEMBL5370602, “Structure-Based Design of a Lead Compound Derived from Natural Schweinfurthins with Antitumor Properties That Target Oxysterol-Binding Protein” (J Med Chem, 2023):
Activity calls are given as the source filed them. No cut-off for these calls is given here.

How the values were obtained:
[1] = system: U-87 MG; assay: Antiproliferative activity against human U-87 MG cells assessed as inhibition of cell proliferation incubated for 72 hrs by CellTiter-Glo luminescent assay; assay type: functional, cell-based, U-87MG ATCC
In short: (§1)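 A549 in RPMI 1640 and U-87MG in DMEM, each with 10% FCS and 1% glutamine, at 37 °C and 5% CO₂. Cells seeded at 3000/well, dosed the next day, treated 72 h. Viability read by CellTiter-Glo luminescence with DMSO-treated cells set to 100%. IC50 taken from survival curves over three independent experiments.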

[2] = system: A549; assay: Antiproliferative activity against human A549 cells assessed as inhibition of cell proliferation incubated for 72 hrs by CellTiter-Glo luminescent assay; assay type: functional, cell-based; conditions: A549, 72 h; in short: as §1
[3] = biological target: T1, Oxysterol-binding protein 1 (Homo sapiens, UniProt P22059); assay: Inhibition of human C-terminal 6-His tagged OSBP ORD domain (401 to 807 residues) expressed in baculovirus-infected Sf9 cells assessed as reduction in DHE transfer from liposome (Le mimicking ER) to liposome (Lg mimicking golgi) with compound by FRET assay
T1 sequence (P22059 whole entry): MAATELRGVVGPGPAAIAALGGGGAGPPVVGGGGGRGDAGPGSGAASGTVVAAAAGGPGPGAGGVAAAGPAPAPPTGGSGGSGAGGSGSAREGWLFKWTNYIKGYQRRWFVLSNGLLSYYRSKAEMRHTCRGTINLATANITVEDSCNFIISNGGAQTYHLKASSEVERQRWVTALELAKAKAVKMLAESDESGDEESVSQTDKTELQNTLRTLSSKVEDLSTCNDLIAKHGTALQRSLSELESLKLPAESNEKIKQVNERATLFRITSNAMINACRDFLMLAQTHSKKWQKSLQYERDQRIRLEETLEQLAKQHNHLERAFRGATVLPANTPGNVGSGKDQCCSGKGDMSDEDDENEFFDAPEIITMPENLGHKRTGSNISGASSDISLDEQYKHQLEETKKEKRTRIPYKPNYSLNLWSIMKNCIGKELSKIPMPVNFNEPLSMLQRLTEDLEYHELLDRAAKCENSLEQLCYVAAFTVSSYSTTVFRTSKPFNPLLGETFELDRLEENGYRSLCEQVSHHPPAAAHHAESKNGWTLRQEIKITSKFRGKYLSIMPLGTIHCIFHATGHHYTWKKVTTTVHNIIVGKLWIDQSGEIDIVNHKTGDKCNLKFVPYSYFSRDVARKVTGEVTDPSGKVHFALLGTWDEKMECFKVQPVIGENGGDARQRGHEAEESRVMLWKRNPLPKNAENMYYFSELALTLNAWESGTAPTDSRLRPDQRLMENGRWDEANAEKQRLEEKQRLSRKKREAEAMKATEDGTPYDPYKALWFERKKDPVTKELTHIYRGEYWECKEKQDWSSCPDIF
In short: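 Purified human OSBP ORD (401-807, C-terminal 6×His) from baculovirus-infected Sf9 cells, used in a DHE sterol transfer fluorescence assay. Signal corrected for compound fluorescence. Kinetics fitted linearly or by ΔF = ΔFmax(1 − e^−kt) to give apparent k, which was plotted against compound concentration. Ki from a quadratic (tight binders) or hyperbolic equation, three independent experiments.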

[4] = Metabolic stability in mouse liver microsomes assessed as compound remaining at 2.5 uM and measured after 45 mins in presence of NADPH by LC-MS/MS analysis; assay type: ADME, Microsome; conditions: read-out: Stability
[5] = Metabolic stability in mouse plasma assessed as compound remaining at 5 uM and measured after 120 mins by UPLC-MS/MS analysis; assay type: ADME, cell-free; conditions: read-out: Stability
In short: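 Male mouse plasma at 37 °C with compound added from a 5 µM solution […]. Sampled at 0, 15, 30, 45, 60 and 120 min, quenched with acetonitrile and read by LC-MS/MS (MRM) in duplicate. Procaine positive control. Remaining % and t1/2 derived from MRM area relative to t = 0.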

[6] = Metabolic stability in mouse liver microsomes assessed as compound remaining at 2.5 uM and measured after 45 mins in absence of NADPH by LC-MS/MS analysis; assay type: ADME, Microsome; conditions: read-out: Stability
[7] = Metabolic stability in mouse liver microsomes assessed as intrinsic clearance at 2.5 uM and measured upto 45 mins in presence of NADPH by LC-MS/MS analysis; assay type: ADME, Microsome; conditions: read-out: CLH
[8] = Drug uptake in human hTERT-RPE1 cells assessed as drug co-localization with OSBP perinuclear region of cell incubated for 30 mins by immunofluorescence analysis; assay type: ADME, cell-based; conditions: tert-rpe1, 0.5 h
In short: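 hTERT-RPE-1 cells incubated 30 min with compound, then fixed (4% paraformaldehyde, 0.1% glutaraldehyde, 10 min), quenched with 50 mM NH₄Cl and permeabilized in saponin 0.05%/BSA 0.2%. Immunolabeled for OSBP and TGN-46. Compound imaged directly by UV-adapted widefield fluorescence (excitation 330, emission 410 nm).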

[9] = biological target: T2, mTORC1 (Homo sapiens) (UniProt P42345+Q8N122+Q9BVC4); assay: Inhibition of mTORC1 signalling in human U-87 MG cells assessed as decrease in S6K phosphorylation at T389 residue at 0.05 to 1 uM incubated for 48 hrs by Western blot analysis; assay type: cell-based
In short: (§2)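 U-87 MG cells cultured two days, then exposed 48 h to increasing doses. Lysed in RIPA with protease inhibitors; 5 µg protein run on 4-20% SDS gels and transferred to PVDF. Probed for phospho/total AKT, S6, S6K, P62 and LC3, detected by ECL. Band intensities normalized to β-actin.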

[10] = biological target: mTORC2 (Homo sapiens) (UniProt P42345+Q6R327+Q9BVC4+Q9BPZ7); assay: Inhibition of mTORC2 signalling in human U-87 MG cells assessed as decrease in AKT phosphorylation at S473 residue at 0.05 to 1 uM incubated for 48 hrs by Western blot analysis; assay type: cell-based; in short: as §2
[11] = biological target: T3, Oxysterol-binding protein 1 (Homo sapiens) (UniProt P22059); assay: Inhibition of human OSBP in human hTERT-RPE1 cells co-transfected with GFP-P4MSidM and TagBFP-betaGalT1 assessed as increase in PI4P at TGN by measuring GFP-P4M fluorescence and measured after 50 mins by immunofluorescence analysis; assay type: cell-based
T3 sequence (whole entry): T1 sequence (P22059 whole entry)
In short: (§3)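 hTERT-RPE-1 cells electroporated with GFP-P4M^SidM (PI4P probe) and TagBFP-βGalT1, plated 18-24 h. Timelapse confocal imaging at 37 °C after compound addition, with P4M-GFP intensity at the TGN tracked over time and compared before and 50 min after addition. Mean of 4 to 6 independent experiments ± SEM.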

[12] = system: U-87 MG; assay: Induction of autophagy in human U-87 MG cells assessed as decrease in LC3I expression at 0.05 to 1 uM incubated for 48 hrs by Western blot analysis; assay type: functional, cell-based; conditions: U-87MG ATCC; in short: as §2
[13] = biological target: T3, Oxysterol-binding protein 1 (Homo sapiens); assay: Inhibition of human OSBP in human hTERT-RPE1 cells assessed as increase in OSBP recruitment at TGN and measured after 10 mins by confocal microscopy; assay type: cell-based
[14] = biological target: T2, mTORC1 (Homo sapiens); assay: Inhibition of mTORC1 signalling in human U-87 MG cells assessed as decrease in S6 phosphorylation at S240/244 residue at 0.05 to 1 uM incubated for 48 hrs by Western blot analysis; assay type: cell-based; in short: as §2
[15] = system: U-87 MG; assay: Induction of autophagy in human U-87 MG cells assessed as decrease in P62 expression at 0.05 to 1 uM incubated for 48 hrs by Western blot analysis; assay type: functional, cell-based; conditions: U-87MG ATCC; in short: as §2
[16] = biological target: T3, Oxysterol-binding protein 1 (Homo sapiens); assay: Inhibition of human OSBP in human hTERT-RPE1 cells assessed as increase in OSBP recruitment at TGN and measured after 4 hrs by confocal microscopy; assay type: cell-based
[17] = biological target: T3, Oxysterol-binding protein 1 (Homo sapiens); assay: Inhibition of human OSBP in human hTERT-RPE1 cells co-transfected with GFP-P4MSidM and TagBFP-betaGalT1 assessed as half life for inhibition of PI4P transfer by OBSP by immunofluorescence analysis; assay type: cell-based; in short: as §3
[18] = system: U-87 MG; assay: Induction of autophagy in human U-87 MG cells assessed as increase in LC3II expression at 0.05 to 1 uM incubated for 48 hrs by Western blot analysis; assay type: functional, cell-based; conditions: U-87MG ATCC; in short: as §2

Row | Structure (SMILES) | IC50 [1] [nM] | IC50 [2] [nM] | Ki [3] [nM] | also measured
1 | CC(C)=CCc1c(O)cc(/C=C/c2cc3c(c4c2C=CCO4)O[C@]2(C)CC[C@@H](O)C(C)(C)[C@H]2C3)cc1O | 481 | > 10000 | 37 | –
2 | CC(C)=CCC/C(C)=C/Cc1cc(/C=C/c2cc(O)c(CC=C(C)C)c(O)c2)cc(O)c1O [MAPPAIN] | 7000 | > 10000 | 3000 | –
3 | C=CCOc1cc(/C=C/c2cc(O)c(CC=C(C)C)c(O)c2)cc2c1O[C@]1(C)CC[C@@H](O)C(C)(C)[C@H]1C2 | 420 | 5000 | 31 | –
4 | COc1cc(/C=C/c2cc(O)c(CC=C(C)C)c(O)c2)cc2c1O[C@]1(C)CC[C@@H](O)C(C)(C)[C@H]1C2 [SCHWEINFURTHIN F] | 98 | 605 | 6 | –
5 | CC(C)=CCc1c(O)cc(/C=C/c2cc(O)c3c(c2)C[C@@H]2C(C)(C)[C@H](O)[C@H](O)C[C@@]2(C)O3)cc1O [VEDELIANIN] | 15 | 966 | < 1 | –
6 | COc1cc(/C=C/c2cc(O)c(CC=C(C)C)c(O)c2)cc2c1O[C@@]1(C)[C@H](C2)C(C)(C)[C@H](O)C[C@@H]1O | 510 | 1120 | 254 | –
7 | COc1cc(/C=C/c2cc(O)c(CC=C(C)C)c(O)c2)cc2c1O[C@]1(C)C[C@@H](O)[C@@H](O)C(C)(C)[C@H]1C2 [SCHWEINFURTHIN E] | 22 | 397 | < 1 | –
8 | COc1cc(CCc2cc(O)c3c(c2)OC(C)(C)CC3)cc2c1O[C@]1(C)CC[C@@H](O)C(C)(C)[C@H]1C2 | 3850 | > 10000 | 46 | –
9 | CC1(C)CCc2c(O)cc(CCc3cc(O)c4c(c3)C[C@@H]3C(C)(C)[C@H](O)CC[C@@]3(C)O4)cc2O1 | 77 | 3910 | < 1 | –
10 | CC(C)=CCc1c(O)cc(/C=C/c2cc(O)c3c(c2)C[C@@H]2C(C)(C)[C@H](O)CC[C@@]2(C)O3)cc1O [SCHWEINFURTHIN G] | 8 | 359 | < 1 | Drug uptake [8]: Active; remaining at 0.75 h, 2.5 µM [4]: 23%; inhibition [9]: Dose-Dependent Effect; inhibition [10]: Dose-Dependent Effect; inhibition [11]: Active; Activity [12]: Dose-Dependent Effect; inhibition [13]: Active; remaining at 2 h, 5 µM [5]: 100%; remaining at 0.75 h, 2.5 µM [6]: 100%; inhibition [14]: Dose-Dependent Effect; Activity [15]: Dose-Dependent Effect; microsomal CLint at 2.5 µM [7]: 90 µL/min/mg; inhibition [16]: inactive; T1/2 [17]: 10 min; Activity [18]: Dose-Dependent Effect
11 | COc1cc(/C=C/c2cc(O)c3c(c2)OC(C)(C)C(O)C3)cc2c1O[C@]1(C)C[C@@H](O)[C@@H](O)C(C)(C)[C@H]1C2 (some centres undefined) [SCHWEINFURTHIN H] | 656 | 1790 | 401 | –
12 | C=CCc1c(/C=C/c2cc(O)c(CC=C(C)C)c(O)c2)cc2c(c1O)O[C@]1(C)CC[C@@H](O)C(C)(C)[C@H]1C2 | 457 | 2860 | 119 | –
13 | C#CCOc1cc(/C=C/c2cc(O)c(CC=C(C)C)c(O)c2)cc2c1O[C@]1(C)CC[C@@H](O)C(C)(C)[C@H]1C2 | 286 | 3900 | 43 | –

Continued, in another order:

Row | IC50 [1] [nM] | IC50 [2] [nM] | Ki [3] [nM] | Structure (SMILES) | also measured
14 | 380 | 2420 | 523 | COc1cc(/C=C/c2cc(O)c3c(c2)OC(C)(C)CC3)cc2c1O[C@]1(C)CC[C@@H](OC=O)C(C)(C)[C@H]1C2 | –
15 | 9.4 | 647 | < 1 | CC1(C)CCc2c(O)cc(/C=C/c3cc(O)c4c(c3)C[C@@H]3C(C)(C)[C@H](O)CC[C@@]3(C)O4)cc2O1 | remaining at 0.75 h, 2.5 µM [4]: 48.6%; remaining at 2 h, 5 µM [5]: 100%; remaining at 0.75 h, 2.5 µM [6]: 100%; microsomal CLint at 2.5 µM [7]: 32 µL/min/mg
16 | 1480 | > 10000 | 3700 | COc1cc(CCc2cc(O)c3c(c2)OC(C)(C)CC3)cc2c1O[C@]1(C)CC[C@@H](OC=O)C(C)(C)[C@H]1C2 | –
17 | 336 | 1100 | 16 | COc1cc(/C=C/c2cc(O)c3c(c2)OC(C)(C)CC3)cc2c1O[C@]1(C)C[C@@H](O)[C@@H](O)C(C)(C)[C@H]1C2 | –
18 | 478 | 2530 | 64 | COc1cc(/C=C/c2cc(O)c3c(c2)OC(C)(C)CC3)cc2c1O[C@]1(C)CC[C@@H](O)C(C)(C)[C@H]1C2 | –
19 | 500 | 2150 | 829 | COc1cc(/C=C/c2cc(O)c3c(c2)OC(C)(C)CC3)cc2c1O[C@]1(C)C[C@@H](O)[C@@H](OC=O)C(C)(C)[C@H]1C2 | –
20 | 67 | 3040 | 3220 | CC1(C)CCc2c(O)cc(CCc3cc(O)c4c(c3)C[C@@H]3C(C)(C)[C@H](OC=O)CC[C@@]3(C)O4)cc2O1 | –
